Experimental data: ChEMBL document CHEMBL1914368, “Imidazo[1,5-a]quinoxalines as irreversible BTK inhibitors for the treatment of rheumatoid arthritis” (Bioorg Med Chem Lett, 2011)
Activity calls are given as the source filed them. The calls are words filed in the database; no cut-off is given here.

Key:
[1] = target: 3-phosphoinositide-dependent protein kinase 1 (Homo sapiens) (UniProt O15530); experiment: Inhibition of PDK1 relative to control; conditions: concentration not given here
[2] = Oral bioavailability in mouse at 10 mg/kg; type: ADME, organism-based; conditions: in vivo
Outline: (§1)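 Mouse pharmacokinetics from single dosing at 2 mg/kg iv and 10 mg/kg po. The study derived AUC, T1/2, clearance, Vss, Tmax, Cmax and oral bioavailability (%F) from the paired iv and po arms.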

[3] = target: cAMP-dependent protein kinase catalytic subunit alpha (Homo sapiens) (UniProt P17612); experiment: Inhibition of PRKACA relative to control; conditions: concentration not given here
[4] = AUC (0 to infinity) in mouse at 10 mg/kg, po; type: ADME, organism-based; parameters: time infinity, dose 10 mg/kg, route oral; conditions: plasma
[5] = target: Tyrosine-protein kinase ABL1 (Homo sapiens, UniProt P00519); experiment: Inhibition of Abl1 relative to control
[6] = target: Tyrosine-protein kinase Fgr (Homo sapiens) (UniProt P09769); experiment: Inhibition of FGR relative to control; conditions: concentration not given here
[7] = target: Tyrosine-protein kinase Fyn (Homo sapiens, UniProt P06241); experiment: Inhibition of FYN relative to control
[8] = target: Tyrosine-protein kinase ABL2 (Homo sapiens) (UniProt P42684); experiment: Inhibition of ABL2 relative to control; conditions: concentration not given here
Mus musculus [9] = experiment: Antiarthritic activity in C57BL/6 mouse assessed as inhibition of T-independent type 2 antigen-induced IgG3 antibody titer production administered qd for 7 days by ELISA; type: functional, organism-based; conditions: C57BL6
Outline: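 Female C57BL/6 mice, 8–10 weeks old, immunized ip with NP(109)-Ficoll (TI-2 antigen). Compound or vehicle given po daily for 7 days, starting 1 day before immunization. Serum was collected 6 days after immunization, and NP-specific IgM and IgG3 titers were measured by ELISA.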

[10] = target: Protein-tyrosine kinase 6 (Homo sapiens) (UniProt Q13882); experiment: Inhibition of BRK relative to control; conditions: concentration not given here
[11] = target: Tyrosine-protein kinase Lck (Homo sapiens, UniProt P06239); experiment: Inhibition of C-terminal His6-tagged human full-length LCK expressed in Sf9 cells after 60 mins by TR-FRET Assay
[12] = target: Tyrosine-protein kinase Fer (Homo sapiens) (UniProt P16591); experiment: Inhibition of FER relative to control; conditions: concentration not given here
Ephrin type-A receptor 8 = Ephrin type-A receptor 8 (Homo sapiens, UniProt P29322); experiment: (§2) Inhibition of EPHA8 relative to control
[13] = target: Ephrin type-A receptor 8 (Homo sapiens) (UniProt P29322); experiment: as §2; conditions: concentration not given here
Mus musculus [14] = experiment: Antiarthritic activity in DBA/1 JBomTac mouse collagen-induced arthritis model assessed as inhibition of disease progression at 1 mg/kg, po qd measured on day 19 to 22; type: functional, organism-based; parameters: dose 1 mg/kg
Outline: (§3)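 Semi-therapeutic collagen-induced arthritis model. Blinded paw scoring used a 0–4 scale, reported as mean and SEM. Comparison to vehicle used Student's t-test, P <0.05.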

[15] = target: Receptor tyrosine-protein kinase erbB-4 (Homo sapiens, UniProt Q15303); experiment: Inhibition of ERBB4 relative to control
Receptor tyrosine-protein kinase erbB-4, sequence (Q15303 whole entry): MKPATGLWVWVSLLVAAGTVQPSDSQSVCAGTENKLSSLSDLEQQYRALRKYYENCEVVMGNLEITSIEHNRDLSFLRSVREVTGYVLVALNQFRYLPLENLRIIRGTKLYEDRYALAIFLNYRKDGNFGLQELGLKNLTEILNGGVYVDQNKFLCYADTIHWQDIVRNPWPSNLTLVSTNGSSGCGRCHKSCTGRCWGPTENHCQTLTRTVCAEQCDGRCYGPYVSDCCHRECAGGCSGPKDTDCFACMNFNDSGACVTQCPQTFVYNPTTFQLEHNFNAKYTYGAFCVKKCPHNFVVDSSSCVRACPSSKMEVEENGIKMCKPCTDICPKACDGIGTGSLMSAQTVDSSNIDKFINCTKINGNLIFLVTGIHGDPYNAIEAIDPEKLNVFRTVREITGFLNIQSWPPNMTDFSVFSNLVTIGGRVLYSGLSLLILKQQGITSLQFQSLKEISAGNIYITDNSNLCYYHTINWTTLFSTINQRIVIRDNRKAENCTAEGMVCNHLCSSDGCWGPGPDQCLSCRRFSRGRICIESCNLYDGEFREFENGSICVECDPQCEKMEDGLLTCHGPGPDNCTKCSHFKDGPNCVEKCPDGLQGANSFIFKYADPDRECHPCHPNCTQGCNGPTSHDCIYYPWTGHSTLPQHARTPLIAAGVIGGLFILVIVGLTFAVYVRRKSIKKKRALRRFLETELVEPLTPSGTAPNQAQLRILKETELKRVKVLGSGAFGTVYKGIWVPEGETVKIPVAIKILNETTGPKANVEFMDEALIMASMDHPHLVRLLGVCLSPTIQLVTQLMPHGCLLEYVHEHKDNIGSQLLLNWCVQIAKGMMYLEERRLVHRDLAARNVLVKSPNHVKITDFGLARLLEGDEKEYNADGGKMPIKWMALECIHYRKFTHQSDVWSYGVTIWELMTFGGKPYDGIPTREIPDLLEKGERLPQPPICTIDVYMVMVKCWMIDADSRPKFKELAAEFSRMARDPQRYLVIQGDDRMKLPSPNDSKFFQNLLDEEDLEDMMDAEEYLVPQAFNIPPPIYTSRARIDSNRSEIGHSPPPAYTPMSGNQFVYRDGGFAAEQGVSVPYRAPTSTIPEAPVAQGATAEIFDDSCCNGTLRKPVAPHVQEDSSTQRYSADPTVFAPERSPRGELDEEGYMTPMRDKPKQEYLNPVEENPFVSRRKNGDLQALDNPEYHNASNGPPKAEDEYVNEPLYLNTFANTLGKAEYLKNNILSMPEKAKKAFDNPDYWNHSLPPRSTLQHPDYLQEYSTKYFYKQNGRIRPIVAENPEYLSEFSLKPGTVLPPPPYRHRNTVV

[16] = target: Tyrosine-protein kinase Blk (Homo sapiens, UniProt P51451); experiment: Inhibition of BLK relative to control
[17] = target: Glycogen synthase kinase-3 alpha (Homo sapiens) (UniProt P49840); experiment: Inhibition of GSK3A relative to control; conditions: concentration not given here
Glycogen synthase kinase-3 alpha (Homo sapiens), sequence (P49840 2-483 limits assumed): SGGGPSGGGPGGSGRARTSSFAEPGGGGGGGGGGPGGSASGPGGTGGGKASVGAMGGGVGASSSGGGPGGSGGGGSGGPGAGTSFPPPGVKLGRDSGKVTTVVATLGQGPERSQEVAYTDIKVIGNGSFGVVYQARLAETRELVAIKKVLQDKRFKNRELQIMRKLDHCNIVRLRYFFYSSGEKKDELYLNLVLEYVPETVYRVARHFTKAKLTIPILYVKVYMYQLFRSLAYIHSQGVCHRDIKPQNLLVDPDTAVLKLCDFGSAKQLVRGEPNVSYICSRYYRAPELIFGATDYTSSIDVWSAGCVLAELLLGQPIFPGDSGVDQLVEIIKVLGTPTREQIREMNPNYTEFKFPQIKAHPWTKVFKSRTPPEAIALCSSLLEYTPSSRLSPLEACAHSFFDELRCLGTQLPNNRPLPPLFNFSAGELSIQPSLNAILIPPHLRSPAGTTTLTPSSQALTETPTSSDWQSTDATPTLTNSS

[18] = target: Ribosomal protein S6 kinase alpha-1 (Homo sapiens) (UniProt Q15418); experiment: Inhibition of RSK1 relative to control; conditions: concentration not given here
[19] = target: Tyrosine-protein kinase BTK (Homo sapiens, UniProt Q06187); experiment: Inhibition of human full-length BTK expressed in Sf9 cells using FAM-Srctide peptide as substrate preincubated for 60 mins measured after 60 mins by TR-FRET Assay
Tyrosine-protein kinase BTK, sequence (Q06187 whole entry): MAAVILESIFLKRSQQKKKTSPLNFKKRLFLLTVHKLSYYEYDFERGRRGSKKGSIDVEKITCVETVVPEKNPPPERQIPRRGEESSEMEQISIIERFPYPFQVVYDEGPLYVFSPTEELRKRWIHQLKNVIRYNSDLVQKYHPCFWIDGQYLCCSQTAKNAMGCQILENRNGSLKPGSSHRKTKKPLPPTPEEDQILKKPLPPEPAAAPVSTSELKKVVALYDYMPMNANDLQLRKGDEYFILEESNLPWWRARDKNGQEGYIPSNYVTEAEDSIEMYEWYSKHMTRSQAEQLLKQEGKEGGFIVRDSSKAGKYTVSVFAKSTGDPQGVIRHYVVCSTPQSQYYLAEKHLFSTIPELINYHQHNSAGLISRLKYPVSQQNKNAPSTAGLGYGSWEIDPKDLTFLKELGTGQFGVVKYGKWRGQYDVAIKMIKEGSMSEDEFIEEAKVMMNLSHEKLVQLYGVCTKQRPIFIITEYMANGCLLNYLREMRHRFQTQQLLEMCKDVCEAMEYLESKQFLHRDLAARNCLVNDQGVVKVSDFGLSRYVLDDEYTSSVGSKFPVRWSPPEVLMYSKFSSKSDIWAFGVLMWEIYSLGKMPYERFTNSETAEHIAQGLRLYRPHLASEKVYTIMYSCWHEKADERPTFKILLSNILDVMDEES
Outline: (§4)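 The compound was pre-incubated with the kinase before the enzymatic reaction was started. IC50 values are averages of two or more determinations.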

[20] = target: Mitogen-activated protein kinase 8 (Homo sapiens) (UniProt P45983); experiment: Inhibition of MAPK8 relative to control; conditions: concentration not given here
[21] = target: Hepatocyte growth factor receptor (Homo sapiens) (UniProt P08581); experiment: Inhibition of MET relative to control; conditions: concentration not given here
[22] = target: Mitogen-activated protein kinase 14 (Homo sapiens) (UniProt Q16539); experiment: Inhibition of MAPK14 relative to control; conditions: concentration not given here
Mus musculus [23] = experiment: Antiarthritic activity in DBA/1 JBomTac mouse collagen-induced arthritis model assessed as inhibition of disease progression at 10 mg/kg, po qd measured on day 7 to 22; type: functional, organism-based; parameters: dose 10 mg/kg; outline: as §3
[24] = Tmax in mouse at 10 mg/kg, po; type: ADME, organism-based; parameters: dose 10 mg/kg, route oral; conditions: in vivo; outline: as §1
[25] = Volume of distribution at steady state in mouse at 2 mg/kg, iv; type: ADME, organism-based; parameters: dose 2 mg/kg, route intravenous; conditions: in vivo, read-out: Vdss; outline: as §1
[26] = Half life in mouse at 2 mg/kg, iv; type: ADME, organism-based; parameters: dose 2 mg/kg, route intravenous; conditions: in vivo
[27] = target: RAF proto-oncogene serine/threonine-protein kinase (Homo sapiens) (UniProt P04049); experiment: Inhibition of RAF1 relative to control; conditions: concentration not given here
[28] = target: Platelet-derived growth factor receptor beta (Homo sapiens) (UniProt P09619); experiment: Inhibition of PDGFRbeta relative to control; conditions: concentration not given here
Platelet-derived growth factor receptor beta (Homo sapiens), sequence (P09619 whole entry): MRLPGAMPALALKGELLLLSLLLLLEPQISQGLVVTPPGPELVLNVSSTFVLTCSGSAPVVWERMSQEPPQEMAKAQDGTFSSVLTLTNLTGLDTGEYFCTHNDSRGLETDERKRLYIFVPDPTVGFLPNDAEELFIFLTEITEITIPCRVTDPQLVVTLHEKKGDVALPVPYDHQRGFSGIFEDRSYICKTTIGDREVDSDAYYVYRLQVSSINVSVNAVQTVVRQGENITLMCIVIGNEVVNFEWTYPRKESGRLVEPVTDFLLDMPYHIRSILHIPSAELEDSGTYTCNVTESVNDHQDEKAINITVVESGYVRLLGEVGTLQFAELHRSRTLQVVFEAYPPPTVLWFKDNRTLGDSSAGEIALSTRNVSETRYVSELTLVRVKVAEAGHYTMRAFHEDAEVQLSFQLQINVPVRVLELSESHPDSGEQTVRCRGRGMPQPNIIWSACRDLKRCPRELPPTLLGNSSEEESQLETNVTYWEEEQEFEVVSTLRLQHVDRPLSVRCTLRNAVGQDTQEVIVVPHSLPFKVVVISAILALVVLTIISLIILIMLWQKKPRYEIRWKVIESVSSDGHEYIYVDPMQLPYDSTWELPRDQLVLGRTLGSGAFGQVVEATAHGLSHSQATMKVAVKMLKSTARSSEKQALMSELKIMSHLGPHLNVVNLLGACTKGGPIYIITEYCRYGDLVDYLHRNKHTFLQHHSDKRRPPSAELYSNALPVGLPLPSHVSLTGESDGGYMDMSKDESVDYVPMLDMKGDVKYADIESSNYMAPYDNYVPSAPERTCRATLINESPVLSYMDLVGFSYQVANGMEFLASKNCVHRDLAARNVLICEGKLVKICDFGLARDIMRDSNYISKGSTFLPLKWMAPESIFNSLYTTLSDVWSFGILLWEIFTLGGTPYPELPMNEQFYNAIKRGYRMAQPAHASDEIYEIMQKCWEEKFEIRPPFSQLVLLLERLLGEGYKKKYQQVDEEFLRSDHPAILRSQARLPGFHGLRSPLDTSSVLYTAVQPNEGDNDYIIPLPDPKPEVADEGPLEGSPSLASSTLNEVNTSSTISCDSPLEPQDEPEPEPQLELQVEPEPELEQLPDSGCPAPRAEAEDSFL

Mus musculus [29] = experiment: Antiarthritic activity in DBA/1 JBomTac mouse collagen-induced arthritis model assessed as inhibition of disease progression at 3 mg/kg, po qd measured on day 5 to 22; type: functional, organism-based; parameters: dose 3 mg/kg; outline: as §3
[30] = target: Tyrosine-protein kinase JAK3 (Homo sapiens) (UniProt P52333); experiment: Inhibition of JAK3 relative to control; conditions: concentration not given here
[31] = target: Mitogen-activated protein kinase 1 (Homo sapiens) (UniProt P28482); experiment: Inhibition of MAPK1 relative to control; conditions: concentration not given here
Mitogen-activated protein kinase 1 (Homo sapiens), sequence (P28482 whole entry): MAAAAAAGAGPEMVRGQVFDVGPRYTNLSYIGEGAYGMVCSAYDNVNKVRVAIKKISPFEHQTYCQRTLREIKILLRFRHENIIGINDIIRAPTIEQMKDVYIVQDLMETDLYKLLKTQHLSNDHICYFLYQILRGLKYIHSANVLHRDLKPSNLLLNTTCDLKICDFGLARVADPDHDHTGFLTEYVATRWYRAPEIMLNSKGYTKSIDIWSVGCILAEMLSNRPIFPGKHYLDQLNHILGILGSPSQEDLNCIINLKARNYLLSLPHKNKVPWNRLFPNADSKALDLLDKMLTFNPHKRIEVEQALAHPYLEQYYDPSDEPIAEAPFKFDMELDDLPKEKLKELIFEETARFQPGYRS

[32] = target: Mitogen-activated protein kinase 3 (Homo sapiens) (UniProt P27361); experiment: Inhibition of MAPK3 relative to control; conditions: concentration not given here
[33] = target: Receptor tyrosine-protein kinase erbB-2 (Homo sapiens) (UniProt P04626); experiment: Inhibition of HER2 relative to control; conditions: concentration not given here
[34] = Clearance in mouse at 2 mg/kg, iv; type: ADME, organism-based; parameters: dose 2 mg/kg, route intravenous; conditions: in vivo
[35] = AUC (0 to infinity) in mouse at 2 mg/kg, iv; type: ADME, organism-based; parameters: time infinity, dose 2 mg/kg, route intravenous; conditions: plasma
[36] = target: Tyrosine-protein kinase HCK (Homo sapiens) (UniProt P08631); experiment: Inhibition of HCK relative to control; conditions: concentration not given here
Tyrosine-protein kinase HCK (Homo sapiens), sequence (P08631 2-526 limits assumed): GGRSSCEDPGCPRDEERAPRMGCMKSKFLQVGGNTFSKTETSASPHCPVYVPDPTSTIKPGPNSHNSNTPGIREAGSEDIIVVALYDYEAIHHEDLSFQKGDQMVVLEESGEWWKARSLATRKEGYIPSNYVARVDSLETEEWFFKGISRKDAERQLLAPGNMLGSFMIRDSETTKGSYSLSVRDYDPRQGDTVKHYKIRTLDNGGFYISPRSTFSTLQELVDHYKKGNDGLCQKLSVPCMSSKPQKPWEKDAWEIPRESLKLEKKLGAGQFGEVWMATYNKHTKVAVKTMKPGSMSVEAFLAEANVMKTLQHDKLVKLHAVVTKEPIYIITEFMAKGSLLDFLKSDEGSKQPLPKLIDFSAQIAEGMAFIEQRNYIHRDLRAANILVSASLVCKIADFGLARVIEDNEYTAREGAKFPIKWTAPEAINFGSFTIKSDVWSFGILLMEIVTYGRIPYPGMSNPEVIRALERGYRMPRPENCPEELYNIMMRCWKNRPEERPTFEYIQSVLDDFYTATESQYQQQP

[37] = target: Tyrosine-protein kinase Lyn (Homo sapiens, UniProt P07948); experiment: Inhibition of LYN-A expressed in Sf9 cells preincubated for 60 mins measured after 60 mins by TR-FRET Assay; outline: as §4
[38] = target: Tyrosine-protein kinase Mer (Homo sapiens) (UniProt Q12866); experiment: Inhibition of MERTK relative to control; conditions: concentration not given here
Ephrin type-B receptor 3 = Ephrin type-B receptor 3 (Homo sapiens, UniProt P54753); experiment: (§5) Inhibition of EPHB3 relative to control
[39] = target: Ephrin type-B receptor 3 (Homo sapiens) (UniProt P54753); experiment: as §5; conditions: concentration not given here
[40] = target: RAC-alpha serine/threonine-protein kinase (Homo sapiens) (UniProt P31749); experiment: Inhibition of AKT1 relative to control; conditions: concentration not given here
[41] = target: Serine/threonine-protein kinase Chk2 (Homo sapiens) (UniProt O96017); experiment: Inhibition of CHEK2 relative to control; conditions: concentration not given here
Serine/threonine-protein kinase Chk2 (Homo sapiens), sequence (O96017 whole entry): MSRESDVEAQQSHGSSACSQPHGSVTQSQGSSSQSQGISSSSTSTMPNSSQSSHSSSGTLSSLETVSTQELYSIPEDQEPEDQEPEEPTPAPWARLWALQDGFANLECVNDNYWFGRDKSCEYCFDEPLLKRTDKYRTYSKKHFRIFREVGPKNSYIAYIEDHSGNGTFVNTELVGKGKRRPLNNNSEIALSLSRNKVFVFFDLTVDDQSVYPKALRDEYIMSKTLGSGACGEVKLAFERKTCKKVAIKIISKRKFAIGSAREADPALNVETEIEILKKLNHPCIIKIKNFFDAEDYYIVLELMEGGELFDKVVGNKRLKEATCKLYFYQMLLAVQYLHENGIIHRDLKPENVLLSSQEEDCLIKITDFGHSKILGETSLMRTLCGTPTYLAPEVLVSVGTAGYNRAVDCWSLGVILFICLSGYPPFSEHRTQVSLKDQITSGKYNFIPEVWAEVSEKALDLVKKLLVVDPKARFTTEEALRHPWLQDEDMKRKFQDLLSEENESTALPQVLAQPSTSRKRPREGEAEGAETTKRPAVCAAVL

## Cc1ccccc1Nc1nc2cc(F)c(N(C)C(=O)/C=C/CN(C)C)cc2n2cncc12
[1]
  inhibition: 7%
[2]
  bioavailability: 34%
[3]
  inhibition: 11%
[4]
  AUC(0-inf): 876 ng·h/mL
[5]
  IC50: 109 nM
[6]
  inhibition: 15%
[7]
  IC50: 892 nM
[7]; concentration not given here
  inhibition: 40%
[8]
  inhibition: 65%
Mus musculus [9]
  inhibition: Dose-dependent effect
[10]
  inhibition: -4%
[11]
  IC50: 772 nM
[12]
  inhibition: 7%
Ephrin type-A receptor 8
  IC50: 434 nM
[13]
  inhibition: 54%
Mus musculus [14]
  Activity: Active
[15]
  IC50: 43.7 nM
[16]
  IC50: 16 nM
[16]; concentration not given here
  inhibition: 109%
[17]
  inhibition: 8%
[18]
  inhibition: 0%
[19]
  IC50: 0.7 nM
[20]
  inhibition: -3%
[21]
  inhibition: -1%
[22]
  inhibition: 6%
Mus musculus [23]
  Activity: Active
[24]
  Tmax: 3 h
[25]
  Vd: 6.2 L/kg
[26]
  half-life: 1.5 h
[27]
  inhibition: 9%
[28]
  inhibition: 2%
Mus musculus [29]
  Activity: Active
[30]
  inhibition: -4%
[31]
  inhibition: -4%
[32]
  inhibition: 1%
[33]
  inhibition: 19%
[34]
  clearance: 63 mL/min/kg
[35]
  AUC(0-inf): 510 ng·h/mL
[36]
  inhibition: 5%
[37]
  IC50: 353 nM
[38]
  inhibition: 4%
Ephrin type-B receptor 3
  IC50: 350 nM
[39]
  inhibition: 50%
[40]
  inhibition: 4%
[41]
  inhibition: 19%
